Experimental data collected from several papers.
Each line is one published result; the experiments were not run side by side.
Cell line: K562
Effect on: cell growth or viability

C=C(NC(=O)C(=C)NC(=O)c1csc(C2=N[C@@H]3c4csc(n4)[C@H]4NC(=O)c5csc(n5)[C@H]([C@](C)(O)[C@@H](C)O)NC(=O)[C@H]5CSC(=N5)/C(=C/C)NC(=O)[C@H]([C@@H](C)O)NC(=O)c5csc(n5)[C@]3(CC2)NC(=O)[C@H](C)NC(=O)C(=C)NC(=O)[C@H](C)NC(=O)[C@H]([C@@H](C)CC)N[C@@H]2C=Cc3c([C@H](C)O)cc(nc3[C@H]2O)C(=O)O[C@@H]4C)n1)C(N)=O — EC50: 0.6 µM
O=c1cc(OCc2cc(-c3ccccn3)no2)c2ccccc2o1 — IC50 (MTS; 72 h): > 100 µM
O=C(NC1CC1)c1ccc(-c2nc3ccc4[nH]ncc4c3c3c2CCCC3)cc1 — GI50 (resazurin; 72 h): 4.1 µM
FC(F)(F)c1cc(OCc2cc(-c3ccccn3)no2)c2ccccc2n1 — IC50 (MTS; 72 h): > 100 µM
O=C(c1ccc(/C=C/c2n[nH]c3ccccc23)cc1)N1CCNCC1 — GI50: ~0.4 µM
N#Cc1ccc(-c2cc(COc3cc(=O)oc4ccccc34)on2)cc1 — IC50 (MTS; 72 h): > 100 µM
Nc1ccccc1NC(=O)c1ccc(Cn2cnc3c(Nc4ccc(Br)cc4F)ncnc32)cc1 — IC50 (MTT; 72 h): 30.1 µM
Cc1nc(Nc2ncc(C(=O)Nc3c(C)cccc3Cl)s2)cc(N2CC[C@H](O)C2)n1 — inhibition (ATP luminescence; 10 µM, 72 h): 90%
Cc1n[nH]c2ccc3nc(-c4ccc(C(=O)N(C)CCN(C)C)cn4)c4c(c3c12)CCCCC4 — GI50 (resazurin; 72 h): > 10 µM
FC(F)(F)c1cc(OCc2cc(-c3ccccc3)no2)c2ccccc2n1 — IC50 (MTS; 72 h): > 100 µM
CN(C)CCNC(=O)c1ccc(-c2nc3ccc4[nH]ncc4c3c3c2CC(C)(C)CC3)cc1 — GI50 (resazurin; 72 h): 3.7 µM
Nc1ccccc1NC(=O)c1ccc(Cn2cnc3c(Nc4ccc(Cl)cc4)ncnc32)cc1 — IC50 (MTT; 72 h): 17.5 µM
CCN(CC)CCNC(=O)c1ccc(-c2nc3ccc4[nH]ncc4c3c3c2CCCC3)cc1 — GI50 (resazurin; 72 h): 3.6 µM
O=C(Nc1ccc(OC(F)(F)Cl)cc1)c1cnc(N2CC[C@@H](O)C2)c(-c2cc[nH]n2)c1 — EC50 (ATP luminescence; 72 h): 0.005 µM
